The results in this text go back to ChEMBL document CHEMBL1124831, “Conjugate addition ligands of opioid antagonists. Methacrylate esters and ethers of 6 alpha- and 6 beta-naltrexol” (J Med Chem, 1990).

The species entered for one experiment is Mus musculus. Description: Antagonist activity against morphine was determined […] in mice using tail flick assay. The class given is functional. A digest of the protocol:
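Mouse tail-flick test against morphine given sc, run by the Committee on Problems of Drug Dependence. The antagonist dose giving 50% blockade (AD50, mg/kg) is reported with 95% confidence limits.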

The next experiment addresses Mu-type opioid receptor (Bos taurus, UniProt P79350). Kind of experiment: In vitro binding affinity against Opioid receptor mu 1 from bovine caudate nucleus determined in presence of [3H]DAGO (1 nM). A digest of the protocol:
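Crude bovine striatal membranes were stored at -70 °C. […] Competitor was tested at five concentrations, with nonspecific binding defined by 10 μM naloxone. Incubation was 45 min at 25 °C in 50 mM Tris-HCl or potassium phosphate, pH 7.4, with 1 mM EDTA. Read-out was GF/B filtration and scintillation counting. IC50 is from duplicates or triplicates.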

The target in experiment [1] is T1, Opioid receptors; mu/kappa/delta (Homo sapiens, UniProt P41145+P41143+P35372). Kind of experiment: In vitro binding affinity against Opioid receptors from bovine caudate nucleus determined in presence of [3H]- bremazocine (0.5 nM). Type of experiment: protein assay, Bos taurus. Conditions: target entry is the homologue from another species. A digest of the protocol: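 Crude bovine striatal membranes were stored at -70 °C. Competitor was tested at five concentrations, with nonspecific binding defined by 10 μM naloxone. Incubation was 45 min at 25 °C in 50 mM Tris-HCl or potassium phosphate, pH 7.4, with 1 mM EDTA. Read-out was GF/B filtration and scintillation counting. IC50 is from duplicates or triplicates.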

Experiment [2] deals with T1, Opioid receptors; mu/kappa/delta. The conditions noted are these: Bos taurus; at 20 nM.
The target is the same in experiment [3]. Conditions: Bos taurus; at 20 nM. The source holds these as a separate data set.
Experiment [4] shares this target. The conditions noted are these: Bos taurus; at 20 nM. The source holds these as a separate data set.
The target is the same in experiment [5]. Conditions: Bos taurus; at 100 nM.
Experiment [6] shares this target. The conditions noted are these: Bos taurus; at 100 nM. This is another data set of the same source.
Experiment [7] shares this target. The conditions noted are these: Bos taurus; at 100 nM. The source holds these as a separate data set.
Experiment [8] shares this target. The conditions noted are these: Bos taurus; at 100 nM. The source holds these as a separate data set.
For experiment [9] the target is unchanged. The conditions noted are these: Bos taurus; at 100 nM. This is another data set of the same source.
Experiment [10] has the same target. Kind of experiment: Irreversible inhibition of 1 nM DAGO binding against Opioid receptors from protected bovine caudate membrane at 10 nM in presence of NaCl. Set-up: scale not given: the % may be the effect or the level left. Conditions: Bos taurus, target entry is the homologue from another species.
For experiment [11] the target is unchanged. Description: Irreversible inhibition of 1 nM DAGO binding against Opioid receptors from unwashed bovine caudate membrane at 10 nM in presence of NaCl. Set-up: scale not given: the % may be the effect or the level left. The conditions noted are these: Bos taurus, target entry is the homologue from another species.

Sequence of Mu-type opioid receptor (P79350 whole entry): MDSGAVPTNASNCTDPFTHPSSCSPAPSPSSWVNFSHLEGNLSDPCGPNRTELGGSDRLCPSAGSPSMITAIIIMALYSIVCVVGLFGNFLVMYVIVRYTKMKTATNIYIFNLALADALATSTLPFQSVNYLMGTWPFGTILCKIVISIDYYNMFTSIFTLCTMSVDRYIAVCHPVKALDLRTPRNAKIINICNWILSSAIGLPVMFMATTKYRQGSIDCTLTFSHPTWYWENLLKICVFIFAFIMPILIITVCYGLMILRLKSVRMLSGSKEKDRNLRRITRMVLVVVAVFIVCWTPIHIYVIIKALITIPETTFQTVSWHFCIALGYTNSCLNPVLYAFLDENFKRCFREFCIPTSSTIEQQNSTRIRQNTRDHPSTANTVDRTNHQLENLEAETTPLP
T1 sequence (P35372 whole entry, looked up): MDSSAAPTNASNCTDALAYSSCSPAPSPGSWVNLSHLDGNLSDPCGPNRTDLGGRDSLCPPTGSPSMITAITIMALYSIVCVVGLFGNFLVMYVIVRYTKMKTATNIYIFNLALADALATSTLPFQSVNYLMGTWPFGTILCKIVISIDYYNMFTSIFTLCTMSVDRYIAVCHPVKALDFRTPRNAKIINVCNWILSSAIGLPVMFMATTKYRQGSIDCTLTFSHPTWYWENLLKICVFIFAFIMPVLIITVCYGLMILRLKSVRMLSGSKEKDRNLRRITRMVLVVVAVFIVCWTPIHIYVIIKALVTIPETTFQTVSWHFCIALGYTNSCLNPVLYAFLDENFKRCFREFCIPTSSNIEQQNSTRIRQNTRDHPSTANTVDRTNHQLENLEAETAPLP
T1 sequence (P41143 whole entry, looked up): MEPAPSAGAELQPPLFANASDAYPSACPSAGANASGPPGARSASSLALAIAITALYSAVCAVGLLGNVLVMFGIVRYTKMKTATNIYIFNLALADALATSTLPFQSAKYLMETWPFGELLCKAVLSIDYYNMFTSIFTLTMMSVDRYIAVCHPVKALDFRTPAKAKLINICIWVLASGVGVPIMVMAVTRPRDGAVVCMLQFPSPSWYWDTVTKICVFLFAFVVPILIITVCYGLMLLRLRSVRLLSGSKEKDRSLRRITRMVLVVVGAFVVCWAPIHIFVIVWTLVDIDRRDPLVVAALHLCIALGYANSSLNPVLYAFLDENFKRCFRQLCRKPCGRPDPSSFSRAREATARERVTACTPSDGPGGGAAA
T1 sequence (P41145 whole entry, looked up): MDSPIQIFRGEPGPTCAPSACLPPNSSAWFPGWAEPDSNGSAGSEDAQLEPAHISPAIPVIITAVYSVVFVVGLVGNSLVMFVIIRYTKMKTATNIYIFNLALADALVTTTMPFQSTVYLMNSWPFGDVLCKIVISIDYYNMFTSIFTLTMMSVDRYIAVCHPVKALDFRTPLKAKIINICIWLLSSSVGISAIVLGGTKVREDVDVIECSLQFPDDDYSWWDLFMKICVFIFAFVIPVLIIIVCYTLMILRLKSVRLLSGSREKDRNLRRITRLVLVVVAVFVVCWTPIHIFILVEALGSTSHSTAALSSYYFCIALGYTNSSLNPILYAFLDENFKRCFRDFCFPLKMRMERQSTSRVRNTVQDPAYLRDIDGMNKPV

In the experiment listed under Mus musculus, `C=C(COC1CCC2(O)C3Cc4ccc(O)c5c4[C@@]2(CCN3CC2CC2)C1O5)C(=O)OC` (some centres undefined) returned an AD50 of 0.07 mg/kg. Besides, the half-inhibitory concentration (IC50) at Mu-type opioid receptor was found to be 0.18 nM; in [1] it was 2.4 nM. Moreover, the figures for the Control in experiment [2], in [3] and in [4] were 79%, 17% and 96%, respectively.

`O=C1CC[C@@]2(O)[C@H]3Cc4ccc(O)c5c4[C@@]2(CCN3CC2CC2)[C@H]1O5` [NALTREXONE] showed an AD50 in the experiment filed under Mus musculus of 0.007 mg/kg.

In the case of `C=C1CC2(CCC3(O)[C@H]4Cc5ccc(O)c6c5[C@@]3(CCN4CC3CC3)C2O6)OC1=O` (some centres undefined), the IC50 at Mu-type opioid receptor stood at 1.8 nM; in [1] it was 6 nM. Moreover, the figures for the Control in [5], in experiment [6] and in [7] were 50%, 16% and 85%, respectively.

`C=C(C)C(=O)O[C@H]1CC[C@@]2(O)[C@H]3Cc4ccc(O)c5c4[C@@]2(CCN3CC2CC2)[C@H]1O5` showed an AD50 in the experiment listed under Mus musculus of 0.02 mg/kg. Moreover, the IC50 on Mu-type opioid receptor was 6.8 nM; in [1], 20 nM. The Control was 22% in experiment [8] and 100% in [9].

On to `C=C(C)C(=O)OC1CCC2(O)C3Cc4ccc(O)c5c4[C@@]2(CCN3CC2CC2)C1O5` (some centres undefined), for which, in the experiment filed under Mus musculus, the AD50 is 0.02 mg/kg. In addition, the IC50 on Mu-type opioid receptor is 1 nM; in [1], 5 nM. For the same molecule, the Control amounted to 39% in experiment [8] and 100% in [9].

In the experiment listed under Mus musculus, `C=C(CO[C@@H]1CC[C@@]2(O)[C@H]3Cc4ccc(O)c5c4[C@@]2(CCN3CC2CC2)[C@H]1O5)C(=O)OC` returned an AD50 of 0.02 mg/kg. For the same molecule, the IC50 at Mu-type opioid receptor was 1.5 nM; in experiment [1], 12 nM. Also, the Control in experiment [10] worked out at 95%; in experiment [11], 20%; in experiment [2] it was 59%; in experiment [3] it was 35%.
